Measurements taken from the RNAGym collection of RNA variant scans (doi:10.1101/gad.245936.114).
This sample holds only a part of the variants without activity.

B1: tRNA (parent)
chain: CUCUCGGUAGCCAAGUUGGUUUAAGGCGCAAGACUUUAAUUUAUCACUACGAAAUCUUGAGAUCGGGCGUUCGACUCGCCCCCGGGAGAUUUUUUCCUCGAGCAA

Variants of: B1
Test: nonsense suppression (GFP-seq) (ratio to wild type); higher = more function; SUP4oc tRNA, yeast GFP reporter sort-seq
In short: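 Sorted GFP/RFP bins of yeast were each Illumina-sequenced with a phred ≥30 cutoff; the cells held a genome-integrated ochre-suppressor tRNA variant from a library with ~3% random mutations, a galactose-driven GFP ochre reporter, and RFP. Culture was in raffinose/galactose medium containing 80 mg/L adenine. Nonsense suppression, termed GFPSEQ, is the median GFP/RFP of the bins weighted by each variant's estimated cell share per bin, relative to the unmutated parent tRNA, for variants reaching ≥100 reads and ≥30 cells.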

| Variant | nonsense suppression |
| --- | --- |
| G10U U21C A74U | ≤ 0.026 |
| G10U C29A | ≤ 0.026 |
| A9G U22A U35G | ≤ 0.026 |
| G10C A13G G15A U57C | ≤ 0.026 |
| A9U U20G | 0.12 |
| G10A A24C G85U | ≤ 0.026 |
| G10C G73C A87U | ≤ 0.026 |
| G10A A13C | 0.0618 |
| A9U C12U | 0.29 |
| G10A U58A A62G U70A | ≤ 0.026 |
| A9U C12A A13C C72U C79A | ≤ 0.026 |
| G10C G15U A33U | ≤ 0.026 |
| G10U C27A G85A | 0.159 |
| A9G G61U C75G | 1.12 |
| A9U A24G | 0.0422 |
| G10C G15C G32U U63A | ≤ 0.026 |
| G10C G26U G86A G88A | ≤ 0.026 |
| G10U C27U C29A A60C U76G | ≤ 0.026 |
| A9U G88A | 0.0329 |
| G10A A60C G66C G78A | ≤ 0.026 |
| G10C C77U | ≤ 0.026 |

| Variant | nonsense suppression |
| --- | --- |
| G10C C77G | ≤ 0.026 |
| A9U U35G G73A A74U | ≤ 0.026 |
| A9G G61A G85A | 0.303 |
| G10C C79U | ≤ 0.026 |
| A9U G28C G85A | 0.0603 |
| G10U A30C U57C U63C | ≤ 0.026 |
| G10C G19U C64G | ≤ 0.026 |
| A9U G61C | 0.197 |
| A9U G61A | 0.195 |
| A9U G61U | 0.573 |
| G10U C77G | ≤ 0.026 |
| A9G C81U | 0.028 |
| G10U G32C | ≤ 0.026 |
| A9G G15C | 0.173 |
| A9G G15U | 0.0374 |
| G10A C64G | ≤ 0.026 |
| A9G U76A | 0.103 |
| A9U G73A | 0.0814 |
| G10A C11U C64U | ≤ 0.026 |
| A9U C12G U35G C72A | ≤ 0.026 |
| A9U G28U A62G U71G | ≤ 0.026 |

| Variant | nonsense suppression |
| --- | --- |
| G10U C34G U63A C81U | ≤ 0.026 |
| G10A C27U | ≤ 0.026 |
| A9U G86A | 0.0496 |
| A9U C81A | ≤ 0.026 |
| A9U C81U | 0.0272 |
| A9U G85C | 0.0283 |
| G10U U20G U57C | ≤ 0.026 |
| G10A A60U C68A | ≤ 0.026 |
| G10C A24U A30G A33U U55A C80U | ≤ 0.026 |
| C11A A13G | ≤ 0.026 |
| A9G U63A | 0.836 |
| A9G U63C | 0.772 |
| A9G G10U | 0.0476 |
| A9G G10A | 0.0344 |
| A9G U22G | 0.254 |
| A9G U22A | 0.212 |
| A9G U22C | 0.323 |
| G10U G66U G85A | ≤ 0.026 |
| A9U | 0.802 |
| G10C U35A G66C G85U | ≤ 0.026 |
| G10C U21A | ≤ 0.026 |

| Variant | nonsense suppression |
| --- | --- |
| A9G G61A A87G | 0.188 |
| G10C C56G U71G | ≤ 0.026 |
| G10A G85U | ≤ 0.026 |
| G10C U71A A74U A87C | ≤ 0.026 |
| A9U A13U A24G | 0.212 |
| A9U G28A C75U | 0.0978 |
| A9U G25U | ≤ 0.026 |
| A9G C75U | 1.17 |
| A9G C75A | 0.762 |
| A9G C82U | 0.531 |
| A9U U57G C77A G85A | ≤ 0.026 |
| A9G G28A G61A | 1.24 |
| A9U G10A | 0.0292 |
| G10A A33C C34U | ≤ 0.026 |
| A9G G61U | 1.1 |
| A9G G61C | 1.06 |
| A9U A60U | 0.0653 |
| A9U G78A | 0.0365 |
| C11A A30C U57A | ≤ 0.026 |
| G10A A14C C82A | ≤ 0.026 |
